Assay results: ChEMBL document CHEMBL1146375, “Synthetic studies on novel benzimidazolopeptides with antimicrobial, cytotoxic and anthelmintic potential” (2007)
Converted amounts (≈) assume the structure as drawn. Residues, ends and D or L forms follow the SMILES beside them. *: point of attachment. X2 = O=C(c1cc(-c2nc3ccc([N+](=O)[O-])cc3[nH]2)ccc1O)*

How the values were obtained:
Bacillus subtilis [1] = assay: Antibacterial activity against Bacillus subtilis NCIM 2063 after 18 hrs by disc diffusion method; format: functional
Procedure, shortened: (§1)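 Modified Kirby-Bauer disc diffusion. Plates inoculated with spore suspension (about 6 × 10⁴ spores mL^-1). Sterile 6 mm paper discs carried test samples at 10 mg mL^-1; ciprofloxacin disc as reference, DMF disc as negative control. Plates held 18 h at 37 °C. Inhibition zone diameters (mm) averaged over triplicate sets.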

Staphylococcus aureus [2] = assay: Antibacterial activity against Staphylococcus aureus NCIM 2079 after 18 hrs by disc diffusion method; format: functional; procedure, shortened: as §1
Pseudomonas aeruginosa [3] = assay: Antibacterial activity against Pseudomonas aeruginosa NCIM 2034 after 18 hrs by disc diffusion method; format: functional; procedure, shortened: as §1
Escherichia coli [4] = assay: Antibacterial activity against Escherichia coli NCIM 2065 after 18 hrs by disc diffusion method; format: functional; procedure, shortened: as §1
Candida albicans [5] = assay: Antifungal activity against Candida albicans MUCC 29 after 48 hrs by disc diffusion method; format: functional
Procedure, shortened: (§2)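 Agar well diffusion on plates inoculated with spore suspension in normal saline from cultures on Sabouraud's broth. Wells punched and loaded with test samples or griseofulvin at 10 mg mL^-1, with DMSO as negative control. Incubated 48 h at 37 °C.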

Microsporum audouinii [6] = assay: Antifungal activity against Microsporum audouinii MUCC 545 after 48 hrs by disc diffusion method; format: functional; procedure, shortened: as §2
Trichophyton benhamiae [7] = assay: Antifungal activity against Trichophyton mentagrophytes MUCC 665 after 48 hrs by disc diffusion method; format: functional, Arthroderma benhamiae; procedure, shortened: as §2
Aspergillus niger = assay: Antifungal activity against Aspergillus niger MUCC 177 after 48 hrs by disc diffusion method; format: functional; procedure, shortened: as §2
Bacillus subtilis [8] = assay: Antibacterial activity against Bacillus subtilis NCIM 2063 after 18 hrs by tube dilution method; format: functional; conditions: NCIM 2063, 18 h
Procedure, shortened: (§3)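 Tube dilution MIC. Stock diluted in sterile broth to seven concentrations from 200 to 3.1 […]. Each tube inoculated with one loopful of test bacterium and incubated 18 h at 37 °C. MIC read from presence or absence of growth.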

Staphylococcus aureus [9] = assay: Antibacterial activity against Staphylococcus aureus NCIM 2079 after 18 hrs by tube dilution method; format: functional; conditions: NCIM 2079, 18 h; procedure, shortened: as §3
Pseudomonas aeruginosa [10] = assay: Antibacterial activity against Pseudomonas aeruginosa NCIM 2034 after 18 hrs by tube dilution method; format: functional; conditions: NCIM 2034, 18 h; procedure, shortened: as §3
Escherichia coli [11] = assay: Antibacterial activity against Escherichia coli NCIM 2065 after 18 hrs by tube dilution method; format: functional; conditions: NCIM 2065, 18 h
Candida albicans [12] = assay: Antifungal activity against Candida albicans MUCC 29 after 48 hrs by tube dilution method; format: functional
Procedure, shortened: (§4)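 Tube dilution MIC as for bacteria (seven concentrations, 200–3.1 […]), with DMSO in place of DMF. Tubes inoculated with fungal culture and incubated 48 h at 37 °C. MIC read from presence or absence of growth.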

Microsporum audouinii [13] = assay: Antifungal activity against Microsporum audouinii MUCC 545 after 48 hrs by tube dilution method; format: functional; procedure, shortened: as §4
Trichophyton benhamiae [14] = assay: Antifungal activity against Trichophyton mentagrophytes MUCC 665 after 48 hrs by tube dilution method; format: functional, Arthroderma benhamiae; procedure, shortened: as §4
Eudrilus [15] = assay: Anthelmintic activity against Eudrilus sp. assessed as mean paralyzing time; format: functional
Procedure, shortened: (§5)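 Earthworms exposed to test suspensions at 2 mg mL^-1 (0.2% w/v), made by triturating compound with Tween 80 (0.5%) and distilled water, then mechanically stirred 30 min. Mebendazole suspension prepared alike as reference. Paralysis and death times recorded; death confirmed by no movement in 50 °C water. Means from triplicate sets.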

Eudrilus [16] = assay: Anthelmintic activity against Eudrilus sp. assessed as mean death time; format: functional
Procedure, shortened: (§6)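 Earthworms exposed to test suspensions at 2 mg mL−1, prepared by triturating compound with Tween 80 (0.5%) and distilled water, stirring 30 min, then diluting to 0.2% w/v. Mebendazole suspension was made the same way. Death was confirmed by moving worms into 50 °C warm water and looking for movement. Mean death time (min) taken from triplicate sets.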

[17] = Growth inhibition of DLA cells at 500 ug/mL after 3 hrs; format: functional; conditions: Mus musculus
Procedure, shortened: (§7)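 DLA and EAC cells passaged intraperitoneally in albino mice, harvested after 15–20 days and adjusted to 1 × 10⁶ cells/mL. Dilutions in Dulbecco's medium (500–31.25, some down to 3.91 µg/mL; 5-FU reference) mixed 1:1 with cells and held 3 h at 37 °C. Trypan blue exclusion gave % growth inhibition; CTC50 by graphical extrapolation.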

[18] = Growth inhibition of DLA cells at 250 ug/mL after 3 hrs; format: functional; conditions: Mus musculus; procedure, shortened: as §7
[19] = Growth inhibition of DLA cells at 125 ug/mL after 3 hrs; format: functional; conditions: Mus musculus; procedure, shortened: as §7
[20] = Growth inhibition of DLA cells at 62.5 ug/mL after 3 hrs; format: functional; conditions: Mus musculus; procedure, shortened: as §7
[21] = Growth inhibition of DLA cells at 31.25 ug/mL after 3 hrs; format: functional; conditions: Mus musculus; procedure, shortened: as §7
[22] = Growth inhibition of DLA cells after 3 hrs; format: functional; conditions: Mus musculus; procedure, shortened: as §7
[23] = Growth inhibition of EAC cells at 500 ug/mL after 3 hrs; format: functional; conditions: Mus musculus, Ehrlich; procedure, shortened: as §7
[24] = Growth inhibition of EAC cells at 250 ug/mL after 3 hrs; format: functional; conditions: Mus musculus, Ehrlich; procedure, shortened: as §7
[25] = Growth inhibition of EAC cells at 125 ug/mL after 3 hrs; format: functional; conditions: Mus musculus, Ehrlich; procedure, shortened: as §7
[26] = Growth inhibition of EAC cells at 62.5 ug/mL after 3 hrs; format: functional; conditions: Mus musculus, Ehrlich; procedure, shortened: as §7
[27] = Growth inhibition of EAC cells at 31.25 ug/mL after 3 hrs; format: functional; conditions: Mus musculus, Ehrlich; procedure, shortened: as §7
[28] = Growth inhibition of EAC cells after 3 hrs; format: functional; conditions: Mus musculus, Ehrlich; procedure, shortened: as §7
[29] = Anthelmintic activity against Megascoplex konkanensis ICARBC 211 assessed as mean paralyzing time; format: functional; procedure, shortened: as §5
[30] = Anthelmintic activity against Megascoplex konkanensis ICARBC 211 assessed as mean death time; format: functional; procedure, shortened: as §5
Pontoscolex corethrurus [31] = assay: Anthelmintic activity against Pontoscolex corethrurus ICARBC 408 assessed as mean paralyzing time; format: functional; procedure, shortened: as §5
Pontoscolex corethrurus [32] = assay: Anthelmintic activity against Pontoscolex corethrurus ICARBC 408 assessed as mean death time; format: functional; procedure, shortened: as §6

Row | SMILES | inhibition zone (IZ) (Bacillus subtilis [1]) [mm] | inhibition zone (IZ) (Staphylococcus aureus [2]) [mm] | inhibition zone (IZ) (Pseudomonas aeruginosa [3]) [mm] | inhibition zone (IZ) (Escherichia coli [4]) [mm] | inhibition zone (IZ) (Candida albicans [5]) [mm] | inhibition zone (IZ) (Microsporum audouinii [6]) [mm] | inhibition zone (IZ) (Trichophyton benhamiae [7]) [mm] | inhibition zone (IZ) (Aspergillus niger) [mm] | MIC (Bacillus subtilis [8]) [µg/mL] | MIC (Staphylococcus aureus [9]) [µg/mL] | MIC (Pseudomonas aeruginosa [10]) [µg/mL] | MIC (Escherichia coli [11]) [µg/mL] | MIC (Candida albicans [12]) [µg/mL] | MIC (Microsporum audouinii [13]) [µg/mL] | MIC (Trichophyton benhamiae [14]) [µg/mL] | Time (Eudrilus [15]) [min] | Time (Eudrilus [16]) [min] | inhibition at 250 µg/mL [18] [%] | TIME [29] [h] | TIME [30] [h] | also measured
1 | COC(=O)CNC(=O)[C@H](CC(C)C)NC(=O)[C@@H]1CCCN1C(=O)[C@H](Cc1cnc[nH]1)NC(=O)c1cc(-c2nc3ccc([N+](=O)[O-])cc3[nH]2)ccc1O (X2-HPLG-OMe) | 14 | 10 | 24 | 14 | 20 | 12 | 15 | 17 | 6 (≈ 8.36 µM) | 12.5 (≈ 17.4 µM) | 6 (≈ 8.36 µM) | 12.5 (≈ 17.4 µM) | 6 (≈ 8.36 µM) | 6 (≈ 8.36 µM) | 6 (≈ 8.36 µM) | 11.23 | 20.33 | 31.6 | 0.188 | 0.334 | inhibition at 500 µg/mL [17]: 39.5%; inhibition at 125 µg/mL [19]: 23.7%; inhibition at 62.5 µg/mL [20]: 15.8%; inhibition at 31.25 µg/mL [21]: 28.7%; CC50 [22]: > 697 µM; inhibition at 500 µg/mL [23]: 28.7%; inhibition at 250 µg/mL [24]: 21.4%; inhibition at 125 µg/mL [25]: 10.7%; inhibition at 62.5 µg/mL [26]: 7.14%; inhibition at 31.25 µg/mL [27]: 3.57%; CC50 [28]: > 697 µM; Time (Pontoscolex corethrurus [31]): 13.76 min; Time (Pontoscolex corethrurus [32]): 21.72 min
2 | COC(=O)[C@H](Cc1cnc[nH]1)NC(=O)[C@H](Cc1cnc[nH]1)NC(=O)c1cc(-c2nc3cc(C)c(C)cc3[nH]2)ccc1O | 13 | 11 | 21 | 17 | 20 | 11 | 15 | 17 | 6 (≈ 10.5 µM) | 12.5 (≈ 21.9 µM) | 6 (≈ 10.5 µM) | 12.5 (≈ 21.9 µM) | 6 (≈ 10.5 µM) | 6 (≈ 10.5 µM) | 6 (≈ 10.5 µM) | 10.38 | 21.78 | 31.6 | 0.175 | 0.305 | inhibition at 500 µg/mL [17]: 36.8%; inhibition at 125 µg/mL [19]: 21%; inhibition at 62.5 µg/mL [20]: 15.8%; inhibition at 31.25 µg/mL [21]: 7.89%; CC50 [22]: > 877 µM; inhibition at 500 µg/mL [23]: 21.4%; inhibition at 250 µg/mL [24]: 14.3%; inhibition at 125 µg/mL [25]: 7.14%; inhibition at 62.5 µg/mL [26]: 7.14%; inhibition at 31.25 µg/mL [27]: 3.57%; CC50 [28]: > 877 µM; Time (Pontoscolex corethrurus [31]): 12.22 min; Time (Pontoscolex corethrurus [32]): 23.75 min
3 | COC(=O)[C@@H]1CCCN1C(=O)c1ccc(-c2nc3cc(C)c(C)cc3[nH]2)cc1 | 13 | 11 | 22 | 17 | 16 | 9 | 13 | 17 | 6 (≈ 15.9 µM) | 12.5 (≈ 33.1 µM) | 6 (≈ 15.9 µM) | 12.5 (≈ 33.1 µM) | 6 (≈ 15.9 µM) | 25 (≈ 66.2 µM) | 6 (≈ 15.9 µM) | 32.25 | 45.34 | 18.4 | 0.473 | 0.676 | Time (Pontoscolex corethrurus [31]): 35.57 min; Time (Pontoscolex corethrurus [32]): 50.26 min
